From PubChem BioAssay
The source made the active and inactive calls.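 The calls were made as follows, unless noted: active = GFP response above 150% of the DMSO level; inconclusive = fewer than 70 events counted for a yeast strain; inactive = the rest.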

Tests used:
[1] = RPL19A-GFP modulators, yeast TOR pathway, confirmation, cell-based, S. cerevisiae, flow cytometry, cherry picks, mother/daughter gates (AID 2270;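 active = GFP response below 50% of the DMSO control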); conditions: S. cerevisiae RPL19A-GFP strain, 3 h, at 10 µM, stronger effect = lower value, 100 = same GFP as DMSO wells
[2] = LAP4-GFP expression modulators in yeast, confirmation, cell-based, cherry picks, flow cytometry, mother/daughter gates (AID 2271;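 active = GFP response above 150% of the DMSO control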;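 also: ratio of sample to DMSO plate mean so 100% equals DMSO level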); conditions: S. cerevisiae LAP4-GFP strain, 3 h, at 10 µM, stronger effect = higher value, 100 means same as DMSO control
Procedure, shortened: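 System – GFP-fusion yeast strain · Amount – 0.2 OD600 cells · Buffer or medium – SC growth medium · Dosing – single test-compound dose, 10 µM final · Schedule – 3 h treatment at 30 °C with rotation · Detection – GFP by flow cytometry · Read-out – per-gate (all, mother, daughter) GFP response vs DMSO · Benchmarks – positive rapamycin (400 ng/mL), negative DMSO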

[3] = modulators of MEP2-GFP levels in yeast, confirmation, S. cerevisiae, flow cytometry GFP, cherry picks (AID 2272;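 active = GFP response above 150% of the DMSO control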;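 also: ratio of well signal to plate DMSO mean so 100% equals DMSO level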); conditions: S. cerevisiae MEP2-GFP strain, 3 h, at 10 µM, stronger effect = higher value
[4] = AGP1-GFP expression modulators, hit retest, confirmation, cell-based, flow cytometry, S. cerevisiae, cherry picks (AID 2273);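 also: median GFP channel fluorescence over the whole cell population gate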; conditions: S. cerevisiae AGP1-GFP strain, 3 h, at 10 µM
[5] = modulators of CIT2-GFP expression in yeast, confirmation, S. cerevisiae, GFP fusion, cherry picks, mother/daughter gates (AID 2274); conditions: S. cerevisiae CIT2-GFP strain, flow cytometry, 3 h, at 10 µM, stronger effect = higher value
[6] = measured here: daughter cell gate
[7] = measured here: mother cell gate
[8] = measured here: daughter cell gate response
[9] = measured here: mother cell gate response

Row | Structure (SMILES) | GFP response vs DMSO [1] | GFP response vs DMSO [1, 6] [%] | GFP response vs DMSO [1, 7] [%] | GFP response relative to DMSO [2] | GFP response relative to DMSO [2, 8] [%] | GFP response relative to DMSO [2, 9] [%] | GFP response vs DMSO [3] | GFP response, % of DMSO [4] | GFP response, % of DMSO [5] | GFP response, % of DMSO [5, 6] [%] | GFP response, % of DMSO [5, 7] [%]
1 | Cc1cc(C)c(S(=O)(=O)ON2C(=O)c3ccccc3C2=O)cc1C | 88.4% (inactive) | 90.8 | 76.7 | 255% (active) | 209 | 252 | 114% (inactive) | 97.5% (inactive) | 102% (inactive) | 98.3 | 71.1
2 | COc1ccc(N2C(=O)C(Cl)=C(NCc3ccccc3)C2=O)cc1 | 96.5% (inactive) | 93 | 95.9 | 111% (inactive) | 111 | 112 | 99.3% (inactive) | 95.9% (inactive) | 91.7% (inactive) | 92.3 | 90.4
3 | COc1ccc(N2CCN(C(=O)CCc3nnc4ccc(N5CCCC5)nn34)CC2)cc1 | 101% (inactive) | 99.2 | 101 | 96.2% (inactive) | 98.7 | 97.2 | 100% (inactive) | 97.8% (inactive) | 104% (inactive) | 101 | 104
4 | Cc1ccc2[nH]c(C)c(/C=C/c3cc[n+](C)cc3)c2c1 | 118% (inactive) | 120 | 117 | 198% (active) | 210 | 190 | 268% (active) | 122% (inactive) | 223% (active) | 241 | 211
5 | Cc1ccnc(N2C(=O)c3cccc4c([N+](=O)[O-])ccc(c34)C2=O)c1 | 102% (inactive) | 101 | 95 | 182% (active) | 177 | 178 | 318% (active) | 123% (inactive) | 177% (active) | 159 | 164
6 | CCOc1cc(N2CCOCC2)c(OCC)cc1NC(=O)C(NC(=O)c1ccco1)C(C)C (stereo not given) | 102% (inactive) | 101 | 102 | 91.4% (inactive) | 95.6 | 93.1 | 107% (inactive) | 99.6% (inactive) | 108% (inactive) | 108 | 108
7 | O=C(CSc1ccc(Cl)cc1)Nc1cccc(-c2nc3ccccc3[nH]2)c1 | 97.8% (inactive) | 98 | 97.8 | 101% (inactive) | 97.9 | 101 | 99.5% (inactive) | 98% (inactive) | 96.4% (inactive) | 96.4 | 95.6
8 | CC1=CC(=O)C(C(C)C)=C/C1=N/OS(=O)(=O)c1ccccc1 | 78.6% (inactive) | 51.6 | 71.3 | 271% (active) | 175 | 270 | 127% (inactive) | 118% (inactive) | 99.7% (inactive) | 111 | 83.8
9 | COc1ccc2c(/C=C/c3cc[n+](C)cc3)c[nH]c2c1 | 102% (inactive) | 106 | 101 | 144% (inactive) | 152 | 143 | 199% (active) | 100% (inactive) | 161% (active) | 169 | 157
10 | COc1ccc(N(CC(=O)N/N=C/c2cc(OC)ccc2OC)S(=O)(=O)c2ccccc2)cc1 | 96% (inactive) | 97.4 | 86.9 | 92.8% (inactive) | 96 | 92.9 | 96.2% (inactive) | 99.1% (inactive) | 99.7% (inactive) | 101 | 99.7
11 | Cn1c(=O)c(C(=O)Nc2ncccc2O)c(O)c2ccccc21 | 95.3% (inactive) | 93.9 | 91.8 | 100% (inactive) | 91.3 | 90.3 | 145% (inactive) | 99.8% (inactive) | 90.3% (inactive) | 90.5 | 88.2
12 | CCCN1CCN(C(=O)c2oc3ccccc3c2NC(=O)COc2ccc(OC)cc2)CC1 | 98.6% (inactive) | 100 | 99.8 | 95.4% (inactive) | 96 | 95.1 | 102% (inactive) | 98.1% (inactive) | 105% (inactive) | 106 | 106
13 | NC(=O)CSCc1c(Cl)cccc1Cl | 101% (inactive) | 100 | 101 | 105% (inactive) | 103 | 108 | 109% (inactive) | 97.2% (inactive) | 93.9% (inactive) | 94.8 | 92.3
14 | O=C1C(Cl)=C(Nc2ccccc2O)C(=O)N1CCc1ccccc1 | 98% (inactive) | 97.8 | 97.9 | 103% (inactive) | 101 | 104 | 112% (inactive) | 104% (inactive) | 106% (inactive) | 104 | 104
15 | O=C(COC(=O)c1ccc(NS(=O)(=O)c2cccs2)cc1O)Nc1nc2ccccc2s1 | 101% (inactive) | 100 | 101 | 91.4% (inactive) | 92.5 | 93.1 | 102% (inactive) | 98.5% (inactive) | 102% (inactive) | 98.1 | 104
